# Assay outcomes as filed in PubChem BioAssay.
# INS-1E GSIS act = primary screen for activators of insulin secretion dependent on glucose, INS-1E cells, GLuc reporter luminescence; 370,000 compounds, 0.61% hits; INS-1E GLuc reporter insulin secretion, 2-3 h; activation, % at 16.6 µM;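 active = lowest replicate activation of at least 40%, so every replicate reaches that level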;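 note: 0% = median of neutral control wells and 100% = median of IBMX positive control wells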
# RAD54 branch = inhibitors of human RAD54 branch migration; 360,000 compounds, 0.14% hits; inhibition, % at 10.4 µM; RAD54 Holliday junction branch migration, FAM/BHQ fluorescence; Q92698;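 active = mean normalized replicate activity at least 40 and at least half of replicates scoring 40 or more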;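 note: 0% = median of neutral control wells and 100% = median of positive control wells; inhibitors cause a drop in the FAM fluorescence signal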
# MLL AF4-AF9 inh = inhibitors of human MLL-AF4/AF9 interaction | P42568 | AlphaScreen, biotin-AF4 peptide binding to FLAG-AF9 | inhibition, % at 10 µM | 350,000 compounds, 0.47% hits | AID 651704;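 active = every replicate reaching a set inhibition limit, whatever the replicate mean, cut at about 25% in these data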;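 note: 0% = plate neutral control median and 100% = total signal loss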
# RAD52 anneal inh = blocks human RAD52 DNA annealing | inhibition, % at 18.7 µM | 360,000 compounds, 0.46% hits | P43351 | recombinant RAD52 DNA annealing, FRET fluorescence;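 active = every replicate showing at least 50% inhibition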
# E-selectin induc = E-selectin induction on HUVECs | P16581 | activation, % at 7.58 µM | 260,000 compounds, 0.37% hits | HUVEC E-selectin immunofluorescence imaging; normalized: neutral wells 0, TNF-alpha wells 100;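 active = mean E-selectin-positive cell signal at least 10% of the positive control, reached in at least 60% of replicates, without over 20% cell loss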
# Target sequence (P16581 whole entry, looked up): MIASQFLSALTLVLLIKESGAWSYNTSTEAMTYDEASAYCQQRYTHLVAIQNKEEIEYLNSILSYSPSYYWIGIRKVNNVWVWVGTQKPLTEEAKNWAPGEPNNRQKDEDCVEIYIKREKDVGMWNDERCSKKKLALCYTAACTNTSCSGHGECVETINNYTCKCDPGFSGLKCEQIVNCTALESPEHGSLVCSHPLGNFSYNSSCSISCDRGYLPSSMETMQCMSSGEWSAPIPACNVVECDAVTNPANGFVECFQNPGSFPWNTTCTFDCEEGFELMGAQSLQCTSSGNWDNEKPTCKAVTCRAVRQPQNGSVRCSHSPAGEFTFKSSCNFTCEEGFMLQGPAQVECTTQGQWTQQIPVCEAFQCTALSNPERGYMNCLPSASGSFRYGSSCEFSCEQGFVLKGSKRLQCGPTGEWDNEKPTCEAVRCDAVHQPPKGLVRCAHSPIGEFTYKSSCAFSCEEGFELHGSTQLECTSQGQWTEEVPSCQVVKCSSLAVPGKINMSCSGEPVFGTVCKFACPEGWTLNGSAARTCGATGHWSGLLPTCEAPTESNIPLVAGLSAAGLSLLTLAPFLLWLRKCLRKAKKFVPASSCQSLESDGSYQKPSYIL
#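 System: HUVEC, human umbilical vein endothelial cells; quantity: 3,000 cells/well; buffer or medium: EGM-2 medium, gelatin-coated wells; dosing: single-point compound dose; detection: immunofluorescence imaging; evaluation: % PE-positive cells; benchmarks: TNF-alpha, DMSO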
# Ecoli rRNA inh = selective bacterial rRNA inhibition in E. coli | GFP signal change (wild-type ribosome), % (test concentration not listed) | E. coli WT GFP vs humanized-ribosome RFP mutants, fluorescence, 24 h; stronger effect = lower value; DMSO median 0, no signal -100 | 350,000 compounds, 1.6% hits | AID 720706;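 active = significant combined selectivity score with lowered wild-type GFP, culture density cut under 30%, mutant RFP and density less affected; inactive = any of these conditions unmet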
# * = called active by the depositor; nt = no result given. Compounds with a hit are over-represented: about 2.6% of the library has one in this group of screens.
SMILES,INS-1E GSIS act,RAD54 branch,MLL AF4-AF9 inh,RAD52 anneal inh,E-selectin induc,Ecoli rRNA inh
CCn1c(NCCO)nc2c(c1=O)C(C)(CC)Cc1ccccc1-2 (centres undefined),nt,nt,-1,-18,0,-28*
C[C@@H]1CN([C@H](C)CO)C(=O)c2cccc(NC(=O)Nc3ccc(F)cc3)c2O[C@H]1CN(C)C(=O)NC1CCCCC1,-2,4,-1,5,66*,-3
Cc1noc(C)c1NC(=O)N(C)C[C@@H]1Oc2ccc(NS(=O)(=O)c3cn(C)cn3)cc2C(=O)N([C@H](C)CO)C[C@H]1C,24,-4,-2,6,-2,4
COc1ccc2c3c(n(C)c2c1)[C@@H](CO)N(Cc1ccc(Cl)cc1)CC31CCN(CC2CC2)CC1,-18,nt,37*,14,0,-11
COc1ccc(C(=O)Cn2c(=N)n(C)c3ccccc32)cc1,nt,-7,0,6,1,7
COc1ccc(CN2CN(S(=O)(=O)c3ccccc3)c3nc4ccccc4nc32)cc1,-5,nt,13,-14,20,-25*
C[C@H]1CN([C@@H](C)CO)C(=O)c2cc(NC(=O)CCC(F)(F)F)ccc2O[C@@H]1CN(C)Cc1ccc(C(F)(F)F)cc1,-19,-9,1,2,38*,-2
Cc1ccc(C(=O)Nc2sc3c(c2C(=O)O)CCCC3)o1,-10,-7,-1,-7,0,-25*
COc1ccccc1C(=O)NC(=S)N1CCCc2ccccc21,5,-7,-65,-10,nt,-6
C[C@@H]1CN(C)C(=O)c2cccc(NS(C)(=O)=O)c2O[C@@H]1CN(C)S(C)(=O)=O,11,nt,nt,nt,nt,0
C/C(=N/NC(=O)c1ccc(Br)o1)c1ccncc1,67*,-4,nt,nt,-1,nt
COCCNc1nc2cc(-c3ccsc3)sc2c(=O)n1C,6,-13,-6,3,0,5
Cc1cc(C)cc(-n2c(C)cc(/C=N\NC(=O)COc3cccc4cccnc34)c2C)c1,-3,0,2,-45,nt,-21*
CCOc1ccc(NC(=S)NC23CC4CC(CC(C4)C2)C3)cc1,1,8,-6,-29,nt,11
CCCCC(Nc1ncnc2ccccc12)C(=O)O (centres undefined),6,-11,nt,nt,nt,nt
CN(C)c1ccc2c(c1)[C@@H]1C[C@@H](CC(=O)N3CCc4ccccc4C3)O[C@H](CO)[C@@H]1O2,-7,13,2,-69,1,0
Cc1ccc(S(=O)(=O)N2C[C@@H](O)COC[C@@H]3O[C@H](CC(=O)NCC4CCCCC4)CC[C@H]32)cc1,0,-2,1,27,0,0
Cc1cccn2c(Nc3ccccc3)c(-c3ccccn3)nc12,-9,3,19,-1,6,-43*
Cc1noc(C)c1S(=O)(=O)Nc1ccc2c(c1)C(=O)N([C@H](C)CO)C[C@@H](C)[C@@H](CN(C)S(=O)(=O)c1ccc(Cl)cc1)OCCCC[C@H](C)O2,21,6,1,-19,nt,1
Cc1ccccc1S(=O)(=O)NCC[C@@H]1CC[C@@H](NC(=O)C2CCCCC2)[C@H](CO)O1,0,-3,-2,0,0,-4
C[C@@H]1CN([C@@H](C)CO)C(=O)c2cccc(NC(=O)Nc3ccc4c(c3)OCO4)c2O[C@@H]1CN(C)CC1CC1,-7,nt,25*,28,0,2
O=C1C=CC(=O)N1Cc1ccccc1,nt,-6,48*,0,0,-2
O=C(c1cccnc1)N1C[C@@H]2[C@H](c3ccccc31)[C@H](CO)N2C(=O)Nc1ccc(F)cc1,13,-4,-2,-12,0,1
CC(=O)NC(CCc1ccc(Cl)c(Cl)c1)c1cccc(O)c(=O)c1 (centres undefined),nt,1,30*,-30,0,-47
c1ccc(CNc2ncnc3c2cnn3-c2ccccc2)cc1,nt,0,nt,nt,nt,nt
SMILES,INS-1E GSIS act,RAD54 branch,MLL AF4-AF9 inh,RAD52 anneal inh,E-selectin induc,Ecoli rRNA inh
C[C@H](CO)N1C[C@H](C)[C@H](CN(C)S(=O)(=O)c2ccccc2)Oc2ncc(C#CC(C)(C)O)cc2C1=O,20,nt,nt,nt,0,14
C[C@H]1CN([C@@H](C)CO)C(=O)Cc2cc(NC(=O)Nc3ccc(F)cc3)ccc2O[C@@H]1CN(C)CC1CCCCC1,-14,6,4,10,-1,-7
CCCCN(C)C(=O)CCC(=O)Nc1ccc2nc(N3CCN(C)CC3)cc(C)c2c1,-2,17,-34,-2,0,-1
C[C@H](CO)N1C[C@H](C)[C@@H](CN(C)C(=O)NC2CCCCC2)OCCCC[C@H](C)Oc2ccc(NS(=O)(=O)c3ccc(Cl)cc3)cc2C1=O,4,4,1,14,nt,3
O=C(NCc1ccncc1)C1=NN(c2ccccc2)C(=O)CC1,8,nt,-4,-10,nt,17
O=C(C1CCC(CNc2c(N3CCOCC3)c(=O)c2=O)CC1)N1CCN(c2ccccc2)CC1 (centres undefined),-5,-9,40*,-14,0,-1
CO[C@H]1CN(C)C(=O)c2ccc(NC(=O)C3CCCC3)cc2OC[C@@H](C)N(CCC(F)(F)F)C[C@H]1C,-15,9,28*,9,0,-1
OCC1(Cc2ccccc2)CCCN(Cc2cn[nH]c2-c2ccccc2)C1 (centres undefined),5,nt,3,2,nt,3
CCC(=O)N1N=C(c2ccc(Cl)cc2)CC1c1ccco1 (centres undefined),-6,nt,4,-1,1,-28*
COc1ccc(NS(=O)(=O)c2cc(NC(=O)c3cnccn3)ccc2OC)cc1Br,15,3,2,-18,0,-31*
O=C(NC(=S)NCc1ccco1)c1ccc([N+](=O)[O-])cc1,-15,nt,7,-9,0,-5.5*
Cc1ccc2c(C)c(C(=O)NCCc3ccco3)oc2c1C,-38,8,-3,-29,0,-26*
COc1ccc(-c2ccc(-c3nnn(CC(C)=O)n3)cc2)cc1,nt,-14,nt,nt,nt,nt
CC(C)C1C(c2ccccc2)N(C)C(c2ccccc2)CC1(O)c1ccccc1 (centres undefined),6,-5,6,-9,nt,-30*
C[C@H]1CCCCO[C@H](CN(C)S(=O)(=O)c2ccccc2)[C@@H](C)CN([C@@H](C)CO)C(=O)c2cc(NC(=O)NC3CCCCC3)ccc2O1,-28,7,1,-24,nt,1
O=C(COc1cccc2ccccc12)NNC(=O)Nc1ccccc1,-17,-5,nt,-13,nt,-33*
O=C(C[C@H]1CC[C@@H](NC(=O)Nc2cc(F)ccc2F)[C@H](CO)O1)Nc1ccc(-c2ccccc2)cc1,-10,-2,-14,11,0,-7
